Measurements gathered from unrelated publications.
Each line is one published result; the experiments were not run side by side.
CDK18: Cyclin-dependent kinase 18 (CDK18, Homo sapiens, UniProt Q07002)
CDK18 with cyclin Y: Cyclin-dependent kinase 18, with cyclin Y (CDK18, Homo sapiens, UniProt Q07002)

| SMILES | target | read-out | mode | technique | tested at | endpoint | value |
| --- | --- | --- | --- | --- | --- | --- | --- |
| Nc1ncnc2occ(-c3ccc(NC(=O)Nc4cc(C(F)(F)F)ccc4F)cc3)c12 | CDK18 | cell-free assay | inhibitor |  | 20 µM | remaining signal | 0.1% |
| O=[N+]([O-])c1cccc2[nH]c(CNc3nc(N4CCOCC4)nc4c3ncn4-c3ccsc3)nc12 | CDK18 | binding |  | competition with immobilised ligand | 10 µM | binding vs control | 62% |
| Cc1sc(C(=O)NC2COC2)cc1-n1cc(NC(=O)Nc2c(F)cccc2Cl)cn1 | CDK18 with cyclin Y | enzyme activity | inhibitor |  | 10 µM | remaining activity | 119% |
| Cc1ccc(C(=O)NCc2ccsc2)cc1C#Cc1cn(C(C)C)c2ncnc(N)c12 | CDK18 with cyclin Y | enzyme activity | inhibitor |  | 1 µM | activity vs control | 82% |
| CSc1cccnc1N1CCN(Cc2nc3ccccc3[nH]2)CC1 | CDK18 | cell-free assay |  | competition with immobilised ligand | 1 µM | remaining binding | 100% |
| Fc1cccc(-n2cnc3c(NCc4nc5c(F)c(F)ccc5[nH]4)nc(N4CCOCC4)nc32)c1 | CDK18 | binding |  | competition with immobilised ligand | 10 µM | binding vs control | 37% |
| Cc1ccc(C(=O)Nc2ccc(CN3CCN(C)CC3)c(C(F)(F)F)c2)cc1C#Cc1cnc2cccnn12 | CDK18 | enzyme activity | inhibitor |  | 23.5 nM | remaining activity | 89% |
| CN1CC(Oc2cnc(C#N)cc2-c2ccn3nc(NC(=O)C4CC4)cc3c2)C1 | CDK18 with cyclin Y | enzyme activity | inhibitor |  | 1 µM | inhibition | 1% |
| O=C(NS(=O)(=O)c1ccc(NCC2CCOCC2)c([N+](=O)[O-])c1)c1ccc(N2CCN(Cc3ccc(C(F)(F)F)cc3-c3ccc(Cl)cc3)CC2)cc1Oc1cnc2[nH]ccc2c1 | CDK18 | cell-free assay |  | competition with immobilised ligand | 1 µM | remaining binding | 100% |
| O=C(Nc1cnn(-c2csc(C(=O)NC3COC3)c2)c1)Nc1ccccc1Cl | CDK18 with cyclin Y | enzyme activity | inhibitor |  | 5 µM | remaining activity | 101% |
| COc1cc(Cl)c(C(=O)N[C@@H](CN[C@H]2CC[C@@H](N)CC2)Cc2ccc(C#N)cc2)cc1-c1ccc(CN[C@H](C)c2ccc(C)cc2)o1 | CDK18 with cyclin Y | enzyme activity | inhibitor |  | 1 µM | remaining activity | 103% |
